Active and inactive are the calls of the source. The calls are words filed in the database; no cut-off is given here.
Assays:
Homo sapiens [1] = species on record: Homo sapiens; test: Inhibition of wild type human recombinant His-BCA2 autoubiquitination expressed in Escherichia coli at 5 uM after 30 mins by Western blotting in presence of human recombinant E2 UbcH5b
How it was run: (§1)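 10 ng E. coli-expressed His-BCA2 preincubated 30 min at room temperature with compound (final 5 or 50 μM, DMSO stocks). Then added ATP, 1 μg ubiquitin, 20 ng rabbit E1 and 20 ng UbcH5b in Tris HCl pH 8.0 with DTT and MgCl2. Reaction 1 h at 30 °C, then SDS-PAGE on 4–20% gel and immunoblot with anti-ubiquitin antibody.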

MDA-MB-231 [2] = test: Antiproliferative activity against human MDA-MB-231 cells expressing BCA2 and ERalpha after 72 hrs by MTT assay; assay type: functional, cell-based; conditions: MDA-MB-231, 72 h
How it was run: (§2)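 Each compound run in triplicate; actives repeated in three independent experiments, IC50 read from growth curves as mean ± SD. Cells in RPMI 1640 + 10% heat-inactivated FBS (MDA-MB-231/ER also with 1 mg/mL G418; MCF10A in MEGM), 37 °C, 5% CO2, exponential phase.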

T47D = test: Antiproliferative activity against human T47D cells expressing BCA2 and estrogen receptor after 72 hrs by MTT assay; assay type: functional, cell-based; how it was run: as §2
[3] = Antiproliferative activity against human MCF10A cells after 72 hrs by MTT assay; assay type: cell-based; conditions: MCF-10A; how it was run: as §2
[4] = molecular target: E3 ubiquitin-protein ligase Mdm2 (Homo sapiens) (UniProt Q00987); test: Inhibition of recombinant RING-E3 ligase Mdm2 autoubiquitination at 5 to 50 uM after 30 mins by Western blotting in presence of human recombinant E2 UbcH5b
Chain of E3 ubiquitin-protein ligase Mdm2 (Homo sapiens) (Q00987 whole entry, looked up): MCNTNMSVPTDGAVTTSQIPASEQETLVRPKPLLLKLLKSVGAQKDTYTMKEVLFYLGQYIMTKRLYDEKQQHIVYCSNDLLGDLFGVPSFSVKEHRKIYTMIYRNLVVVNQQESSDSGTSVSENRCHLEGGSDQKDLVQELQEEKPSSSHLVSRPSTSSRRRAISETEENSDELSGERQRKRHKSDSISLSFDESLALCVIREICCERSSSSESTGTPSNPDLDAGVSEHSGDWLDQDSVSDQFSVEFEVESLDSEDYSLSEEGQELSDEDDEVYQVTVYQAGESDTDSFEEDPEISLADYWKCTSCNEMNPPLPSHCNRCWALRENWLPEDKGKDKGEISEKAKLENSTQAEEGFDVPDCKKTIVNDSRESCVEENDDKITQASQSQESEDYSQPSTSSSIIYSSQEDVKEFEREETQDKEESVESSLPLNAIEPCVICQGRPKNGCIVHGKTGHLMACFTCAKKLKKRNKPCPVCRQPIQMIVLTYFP

Homo sapiens [5] = species on record: Homo sapiens; test: Inhibition of wild type human recombinant His-BCA2 autoubiquitination expressed in Escherichia coli at 50 uM after 30 mins by Western blotting in presence of human recombinant E2 UbcH5b; how it was run: as §1
[6] = molecular target: T1, Aldehyde dehydrogenase 1A1 (Homo sapiens) (UniProt P00352); test: Inhibition of ALDH1 in human K562 cells at 15 uM after 45 mins by flow cytometry based method relative to bodipy-aminoacetaldehyde; assay type: cell-based
T1 sequence (whole entry): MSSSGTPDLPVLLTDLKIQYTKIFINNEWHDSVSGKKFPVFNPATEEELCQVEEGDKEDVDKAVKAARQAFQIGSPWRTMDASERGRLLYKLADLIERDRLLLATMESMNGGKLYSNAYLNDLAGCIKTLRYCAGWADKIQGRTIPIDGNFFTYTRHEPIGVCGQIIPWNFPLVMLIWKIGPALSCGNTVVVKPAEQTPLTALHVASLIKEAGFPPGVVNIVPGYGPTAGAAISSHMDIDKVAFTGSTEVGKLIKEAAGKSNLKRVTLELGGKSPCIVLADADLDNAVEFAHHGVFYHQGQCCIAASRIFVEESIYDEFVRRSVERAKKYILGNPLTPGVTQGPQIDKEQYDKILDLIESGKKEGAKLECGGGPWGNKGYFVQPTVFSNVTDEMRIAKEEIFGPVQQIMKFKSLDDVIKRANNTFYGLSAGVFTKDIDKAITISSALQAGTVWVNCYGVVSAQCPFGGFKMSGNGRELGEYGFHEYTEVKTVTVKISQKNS

MCF7 [7] = test: Antiproliferative activity against human MCF7 cells expressing BCA2 and estrogen receptor after 72 hrs by MTT assay; assay type: functional, cell-based; conditions: MCF7, 72 h; how it was run: as §2
MDA-MB-231 [8] = test: Antiproliferative activity against BCA2 and ER deficient human MDA-MB-231 cells after 72 hrs by MTT assay; assay type: functional, cell-based; conditions: MDA-MB-231, 72 h; how it was run: as §2
K562 = test: Percentage of ALDH+ cells in human K562 cells at 15 uM after 45 mins by flow cytometry based method; conditions: K562, 0.75 h
MCF7 [9] = test: Antiproliferative activity against human MCF7 cells expressing BCA2 and estrogen receptor at IC50 concentration after 5 days by MTT assay in presence of 75 uM to 600 nM zinc chloride; assay type: functional, cell-based
How it was run: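 MCF-7 cells (BCA2+, ER+) grown in RPMI 1640 with 10% heat-inactivated FBS, 37 °C, 5% CO2, used in exponential growth. Drug given with zinc chloride across 600 nM–75 μM for 5 days, then MTT read-out. Vehicle-treated cells without ZnCl2 or drug set as 100% growth.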

MCF7 [10] = test: Reduction of BCA2 protein expression in human MCF7 cells at IC100 after 16 hrs by Western blotting in presence of cyclohexamide and MG132; assay type: functional, cell-based
MCF7 [11] = test: Reduction of BCA2 protein expression in human MCF7 cells at IC100 after 16 hrs by Western blotting in presence of MG132; assay type: functional, cell-based
MCF7 [12] = test: Reduction of BCA2 protein expression in human MCF7 cells at IC100 after 16 hrs by Western blotting; assay type: functional, cell-based
MCF7 [13] = test: Reduction of BCA2 protein expression in human MCF7 cells at IC100 after 16 hrs by Western blotting in presence of cyclohexamide; assay type: functional, cell-based

SMILES	Activity (Homo sapiens [1])	IC50 (MDA-MB-231 [2]) [nM]	IC50 (T47D) [nM]	IC50 [3] [nM]	Activity [4]	Activity (Homo sapiens [5])	inhibition [6] [%]	IC50 (MCF7 [7]) [nM]	IC50 (MDA-MB-231 [8]) [nM]	ALDH+ cells (%) at 15 µM (K562) [%]	Activity (MCF7 [9])	Activity (MCF7 [10])	Activity (MCF7 [11])	Activity (MCF7 [12])	Activity (MCF7 [13])
CCN(CC)C(=S)SSCCO	inactive	2750	300	> 10000	inactive	Active	8.6	500	–	–	–	–	–	–	–
CCCCSSC(=S)N1CCCCC1	–	390	350	> 10000	–	–	–	650	8000	–	–	–	–	–	–
S=C(SSC1CCCCC1)N1CCCCC1	–	2300	250	> 10000	–	–	–	600	6700	–	–	–	–	–	–
S=C(SSC1CCCCC1)N1CCCC1	–	250	1350	> 10000	–	–	–	1400	4700	–	–	–	–	–	–
Cc1cc(C)n2c1C=C1C=CC(CCC(=O)NCC=O)=[N+]1[B-]2(F)F	–	–	–	–	–	–	0	–	–	40.4	–	–	–	–	–
CCN(CC)C(=S)SSc1ccc(C(=O)O)cc1	–	550	150	> 10000	–	–	–	500	6300	–	–	–	–	–	–
CCC(C)SSC(=S)N(CC)CC (stereo unspecified)	–	2100	200	> 10000	–	–	–	450	6000	–	–	–	–	–	–
CN1CCN(C(=S)SSC(=S)N2CCN(C)CC2)CC1	–	290	330	> 10000	–	–	–	350	3000	–	–	–	–	–	–
CCN(CC)C(=S)SSC(=S)N(CC)CC	inactive	320	170	10000	inactive	Active	57.3	100	> 10000	17.3	inactive	–	–	–	–
S=C(SSC(=S)N1CCCCC1)N1CCCCC1 [BIS(PIPERIDINYLTHIOCARBONYL)DISULFIDE]	inactive	590	270	> 10000	inactive	Active	79.5	30	> 10000	8.3	inactive	Active	Active	Active	Active
S=C(SSC(=S)N1CCCC1)N1CCCC1 [BIS(PYRROLIDINYLTHIOCARBONYL)DISULFIDE]	inactive	250	280	> 10000	inactive	Active	3.4	380	> 10000	39	–	–	–	–	–
CCCCSSC(=S)N(CC)CC [BUTYL DIETHYLCARBAMO(DITHIOPEROXO)THIOATE]	–	300	150	> 10000	–	–	–	400	7400	–	–	–	–	–	–
CCN(CC)C(=S)SSC1CCCCC1 [CYCLOHEXYL DIETHYLCARBAMO(DITHIOPEROXO)THIOATE]	–	280	180	> 10000	–	–	–	300	960	–	–	–	–	–	–
CCCCCCSSC(=S)N(CC)CC [DIETHYLCARBAMO(DITHIOPEROXO)THIOATE]	inactive	350	230	> 10000	inactive	Active	9.8	430	> 10000	36.5	inactive	Active	Active	Active	Active
C1CN(SSN2CCOCC2)CCO1 [DITHIODIMORPHOLINE]	–	> 10000	> 10000	> 10000	–	–	–	> 10000	> 10000	–	–	–	–	–	–
CCN(CC)C(=S)SSC(C)C [ISOPROPYL DIETHYLCARBAMO(DITHIOPEROXO)THIOATE]	–	250	230	> 10000	–	–	–	390	960	–	–	–	–	–	–
